Measurements reported in ChEMBL document CHEMBL3259728, “Design, synthesis and biological evaluation of some novel substituted quinazolines as antitumor agents” (2014).

Columns and labels:
Assay type in all cases: functional
[1] = test system: MDA-MB-468; assay: Growth inhibition of human MDA-MB-468 cells assessed as cell growth at 10 uM after 48 hrs by SRB assay; conditions: MDA-MB-468, 48 h, read-out: GI
Summary of the method: (§1)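 NCI-60 primary one-dose screen run at the US NCI, with human tumour lines from nine cancer types. Compound added once at 10^-5 M, followed by 48 h incubation. End point was sulforhodamine B protein staining read spectrophotometrically. Result given as percent growth of treated cells against untreated controls, reported as % growth inhibition.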

[2] = test system: MDA-MB-435; assay: Growth inhibition of human MDA-MB-435 cells at 10 uM after 48 hrs by SRB assay; conditions: MDA-MB-435, 48 h, read-out: GI; summary of the method: as §1
[3] = test system: HT-29; assay: Growth inhibition of human HT-29 cells at 10 uM after 48 hrs by SRB assay; conditions: HT-29, 48 h, read-out: GI; summary of the method: as §1
[4] = Growth inhibition of human UACC257 cells at 10 uM after 48 hrs by SRB assay; conditions: UACC-257, 48 h, read-out: GI; summary of the method: as §1
[5] = test system: MCF7; assay: Growth inhibition of human MCF7 cells at 10 uM after 48 hrs by SRB assay; conditions: MCF7, 48 h, read-out: GI; summary of the method: as §1
[6] = Growth inhibition of human NCI-ADR-RES cells at 10 uM after 48 hrs by SRB assay; conditions: read-out: GI; summary of the method: as §1
[7] = test system: SK-MEL-2; assay: Growth inhibition of human SK-MEL-2 cells at 10 uM after 48 hrs by SRB assay; conditions: SK-MEL-2, 48 h, read-out: GI; summary of the method: as §1
[8] = Growth inhibition of human LOXIMVI cells at 10 uM after 48 hrs by SRB assay; conditions: LOX IMVI, read-out: GI; summary of the method: as §1
[9] = test system: NCI-H226; assay: Growth inhibition of human NCI-H226 cells at 10 uM after 48 hrs by SRB assay; conditions: NCI-H226, 48 h, read-out: GI; summary of the method: as §1
[10] = test system: CAKI-1; assay: Growth inhibition of human CAKI-1 cells at 10 uM after 48 hrs by SRB assay; conditions: CAKI-1, 48 h, read-out: GI
Summary of the method: (§2)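 NCI primary one-dose screen. A single concentration of 10^-5 M was added to the cell culture, followed by 48 h incubation and an SRB protein-dye endpoint read spectrophotometrically. Results are growth percentage relative to untreated control cells, reported as % growth inhibition.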

[11] = Growth inhibition of human MOLT4 cells at 10 uM after 48 hrs by SRB assay; conditions: MOLT-4, 48 h, read-out: GI; summary of the method: as §1
[12] = test system: A549; assay: Growth inhibition of human A549 cells at 10 uM after 48 hrs by SRB assay; conditions: A549, 48 h, read-out: GI; summary of the method: as §2
[13] = test system: KM12; assay: Growth inhibition of human KM12 cells at 10 uM after 48 hrs by SRB assay; conditions: KM12, 48 h, read-out: GI; summary of the method: as §1
[14] = Growth inhibition of human OVCAR4 cells at 10 uM after 48 hrs by SRB assay; conditions: OVCAR-4, 48 h, read-out: GI; summary of the method: as §1
[15] = test system: M14; assay: Growth inhibition of human M14 cells at 10 uM after 48 hrs by SRB assay; conditions: M14, 48 h, read-out: GI; summary of the method: as §1
[16] = test system: COLO 205; assay: Growth inhibition of human COLO205 cells at 10 uM after 48 hrs by SRB assay; conditions: COLO 205, 48 h, read-out: GI; summary of the method: as §2
[17] = test system: U-251; assay: Growth inhibition of human U251 cells at 10 uM after 48 hrs by SRB assay; conditions: U-251, 48 h, read-out: GI; summary of the method: as §1
[18] = Growth inhibition of human HCC2998 cells at 10 uM after 48 hrs by SRB assay; conditions: HCC 2998, 48 h, read-out: GI; summary of the method: as §1
[19] = test system: NCI-H23; assay: Growth inhibition of human NCI-H23 cells at 10 uM after 48 hrs by SRB assay; conditions: NCI-H23, 48 h, read-out: GI; summary of the method: as §1
[20] = Growth inhibition of human OVCAR3 cells at 10 uM after 48 hrs by SRB assay; conditions: OVCAR-3, 48 h, read-out: GI; summary of the method: as §1
[21] = test system: SK-MEL-28; assay: Growth inhibition of human SK-MEL-28 cells at 10 uM after 48 hrs by SRB assay; conditions: SK-MEL-28, 48 h, read-out: GI; summary of the method: as §1
[22] = test system: SNB-19; assay: Growth inhibition of human SNB19 cells at 10 uM after 48 hrs by SRB assay; conditions: SNB-19, 48 h, read-out: GI; summary of the method: as §1
[23] = test system: A498; assay: Growth inhibition of human A498 cells at 10 uM after 48 hrs by SRB assay; conditions: A498, 48 h, read-out: GI; summary of the method: as §2
[24] = test system: PC-3; assay: Growth inhibition of human PC3 cells at 10 uM after 48 hrs by SRB assay; conditions: PC-3, 48 h, read-out: GI; summary of the method: as §1
[25] = Growth inhibition of human OVCAR5 cells at 10 uM after 48 hrs by SRB assay; conditions: OVCAR-5, 48 h, read-out: GI; summary of the method: as §1
[26] = test system: SNB-75; assay: Growth inhibition of human SNB75 cells at 10 uM after 48 hrs by SRB assay; conditions: SNB-75, 48 h, read-out: GI; summary of the method: as §1
[27] = test system: Malme-3M; assay: Growth inhibition of human MALME-3M cells at 10 uM after 48 hrs by SRB assay; conditions: read-out: GI; summary of the method: as §1
[28] = Growth inhibition of human OVCAR8 cells at 10 uM after 48 hrs by SRB assay; conditions: OVCAR-8, 48 h, read-out: GI; summary of the method: as §1
[29] = test system: HCT-116; assay: Growth inhibition of human HCT116 cells at 10 uM after 48 hrs by SRB assay; conditions: HCT-116, 48 h, read-out: GI; summary of the method: as §1
[30] = test system: NCI-H460; assay: Growth inhibition of human NCI-H460 cells at 10 uM after 48 hrs by SRB assay; conditions: NCI-H460, 48 h, read-out: GI; summary of the method: as §1
[31] = test system: 786-0; assay: Growth inhibition of human 786-0 cells at 10 uM after 48 hrs by SRB assay; conditions: 786-0, 48 h, read-out: GI; summary of the method: as §2
[32] = Growth inhibition of human BT549 cells at 10 uM after 48 hrs by SRB assay; conditions: BT-549, 48 h, read-out: GI; summary of the method: as §2
[33] = Growth inhibition of human UACC62 cells at 10 uM after 48 hrs by SRB assay; conditions: UACC-62, 48 h, read-out: GI; summary of the method: as §1
[34] = test system: ACHN; assay: Growth inhibition of human ACHN cells at 10 uM after 48 hrs by SRB assay; conditions: read-out: GI; summary of the method: as §2
[35] = test system: RPMI-8226; assay: Growth inhibition of human RPMI8226 cells at 10 uM after 48 hrs by SRB assay; conditions: RPMI-8226, 48 h, read-out: GI; summary of the method: as §1
[36] = test system: HOP-62; assay: Growth inhibition of human HOP62 cells at 10 uM after 48 hrs by SRB assay; conditions: HOP-62, 48 h, read-out: GI; summary of the method: as §1
[37] = test system: DU-145; assay: Growth inhibition of human DU145 cells at 10 uM after 48 hrs by SRB assay; conditions: DU-145, 48 h, read-out: GI; summary of the method: as §1
[38] = test system: NCI-H522; assay: Growth inhibition of human NCI-H522 cells at 10 uM after 48 hrs by SRB assay; conditions: NCI-H522, 48 h, read-out: GI; summary of the method: as §1

## Cc1ccc(-c2nc3ccc(Cl)cc3c3nnnn23)cc1
[1]
  inhibition of growth at 10 µM: < 10%
[2]
  inhibition of growth at 10 µM: 13%
[3]
  inhibition of growth at 10 µM: < 10%
[4]
  inhibition of growth at 10 µM: < 10%
[5]
  inhibition of growth at 10 µM: < 10%
[6]
  inhibition of growth at 10 µM: < 10%
[7]
  inhibition of growth at 10 µM: < 10%
[8]
  inhibition of growth at 10 µM: < 10%
[9]
  inhibition of growth at 10 µM: < 10%
[10]
  inhibition of growth at 10 µM: 25%
[11]
  inhibition of growth at 10 µM: < 10%
[12]
  inhibition of growth at 10 µM: 47%
[13]
  inhibition of growth at 10 µM: < 10%
[14]
  inhibition of growth at 10 µM: < 10%
[15]
  inhibition of growth at 10 µM: < 10%
[16]
  inhibition of growth at 10 µM: < 10%
[17]
  inhibition of growth at 10 µM: < 10%
[18]
  inhibition of growth at 10 µM: < 10%
[19]
  inhibition of growth at 10 µM: < 10%
[20]
  inhibition of growth at 10 µM: 11%
[21]
  inhibition of growth at 10 µM: < 10%
[22]
  inhibition of growth at 10 µM: 11%
[23]
  inhibition of growth at 10 µM: 11%
[24]
  inhibition of growth at 10 µM: 18%
[25]
  inhibition of growth at 10 µM: < 10%
[26]
  inhibition of growth at 10 µM: < 10%
[27]
  inhibition of growth at 10 µM: < 10%
[28]
  inhibition of growth at 10 µM: < 10%
[29]
  inhibition of growth at 10 µM: < 10%
[30]
  inhibition of growth at 10 µM: < 10%
[31]
  inhibition of growth at 10 µM: < 10%
[32]
  inhibition of growth at 10 µM: < 10%
[33]
  inhibition of growth at 10 µM: 18%
[34]
  inhibition of growth at 10 µM: < 10%
[35]
  inhibition of growth at 10 µM: < 10%
[36]
  inhibition of growth at 10 µM: 51%
[37]
  inhibition of growth at 10 µM: < 10%
[38]
  inhibition of growth at 10 µM: 21%

## Cc1ccc(-c2nc3ccc(Cl)cc3c3nnc(S)n23)cc1
[1]
  inhibition of growth at 10 µM: < 10%
[2]
  inhibition of growth at 10 µM: < 10%
[3]
  inhibition of growth at 10 µM: < 10%
[4]
  inhibition of growth at 10 µM: 33%
[5]
  inhibition of growth at 10 µM: < 10%
[6]
  inhibition of growth at 10 µM: < 10%
[7]
  inhibition of growth at 10 µM: < 10%
[8]
  inhibition of growth at 10 µM: < 10%
[9]
  inhibition of growth at 10 µM: 27%
[10]
  inhibition of growth at 10 µM: 15%
[11]
  inhibition of growth at 10 µM: 13%
[12]
  inhibition of growth at 10 µM: 11%
[13]
  inhibition of growth at 10 µM: 11%
[14]
  inhibition of growth at 10 µM: < 10%
[15]
  inhibition of growth at 10 µM: < 10%
[16]
  inhibition of growth at 10 µM: < 10%
[17]
  inhibition of growth at 10 µM: < 10%
[18]
  inhibition of growth at 10 µM: < 10%
[19]
  inhibition of growth at 10 µM: < 10%
[20]
  inhibition of growth at 10 µM: < 10%
[21]
  inhibition of growth at 10 µM: < 10%
[22]
  inhibition of growth at 10 µM: < 10%
[23]
  inhibition of growth at 10 µM: 19%
[24]
  inhibition of growth at 10 µM: < 10%
[25]
  inhibition of growth at 10 µM: < 10%
[26]
  inhibition of growth at 10 µM: < 10%
[27]
  inhibition of growth at 10 µM: < 10%
[28]
  inhibition of growth at 10 µM: < 10%
[29]
  inhibition of growth at 10 µM: < 10%
[30]
  inhibition of growth at 10 µM: < 10%
[31]
  inhibition of growth at 10 µM: < 10%
[32]
  inhibition of growth at 10 µM: < 10%
[33]
  inhibition of growth at 10 µM: < 10%
[34]
  inhibition of growth at 10 µM: < 10%
[35]
  inhibition of growth at 10 µM: < 10%
[36]
  inhibition of growth at 10 µM: < 10%
[37]
  inhibition of growth at 10 µM: < 10%
[38]
  inhibition of growth at 10 µM: < 10%
